Source: PubChem BioAssay
Sampled rows, rich in hits. Any-hit rate of the full collection: about 4.2%.
SENP1 FRET inh: blocks the human SENP1 SUMO protease catalytic domain; 360,000 compounds, 0.21% hits; Q9P0U3; inhibition, % at 10 µM; recombinant SENP1 catalytic domain, CyPet-SUMO1-YPet FRET cleavage; AID 624204;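 active means inhibition at least 30% at 10 µM, raw YFP signal under a set limit, fluorescence ratio 0.5 to 1.5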;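 further: 0% = enzyme with DMSO and 100% = no enzyme wells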
Target sequence (Q9P0U3 419-644 limits assumed): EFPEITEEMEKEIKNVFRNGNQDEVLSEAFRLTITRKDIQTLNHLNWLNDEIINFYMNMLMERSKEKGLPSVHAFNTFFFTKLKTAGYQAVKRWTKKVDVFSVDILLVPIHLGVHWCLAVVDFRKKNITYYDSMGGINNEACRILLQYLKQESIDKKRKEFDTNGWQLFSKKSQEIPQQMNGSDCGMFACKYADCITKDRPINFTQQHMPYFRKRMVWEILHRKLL
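Controls: no-enzyme wells low, DMSO-plus-enzyme wells high control. Test system: human recombinant His6-tagged SENP1 catalytic domain enzyme. Reagent: SFCypet-SUMO1-SFYpet FRET protein substrate, 25 nM final. Doses: one dose per compound, 10 µM, 0.5% DMSO. Detection: FRET, CFP and YFP emission. Timing: 50 min reaction at room temperature.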
HDAC3 inh: human HDAC3 inhibition; O15379; recombinant HDAC3, fluorogenic peptide/trypsin coupled, fluorescence; AID 2718; inhibition, % at 8.3 µM; 320,000 compounds, 0.15% hits; in the data active means inhibition above about 26%, passing the limit was not always enough; inconclusive means no clear call, values can overlap the other calls
Target sequence (O15379 whole entry, looked up): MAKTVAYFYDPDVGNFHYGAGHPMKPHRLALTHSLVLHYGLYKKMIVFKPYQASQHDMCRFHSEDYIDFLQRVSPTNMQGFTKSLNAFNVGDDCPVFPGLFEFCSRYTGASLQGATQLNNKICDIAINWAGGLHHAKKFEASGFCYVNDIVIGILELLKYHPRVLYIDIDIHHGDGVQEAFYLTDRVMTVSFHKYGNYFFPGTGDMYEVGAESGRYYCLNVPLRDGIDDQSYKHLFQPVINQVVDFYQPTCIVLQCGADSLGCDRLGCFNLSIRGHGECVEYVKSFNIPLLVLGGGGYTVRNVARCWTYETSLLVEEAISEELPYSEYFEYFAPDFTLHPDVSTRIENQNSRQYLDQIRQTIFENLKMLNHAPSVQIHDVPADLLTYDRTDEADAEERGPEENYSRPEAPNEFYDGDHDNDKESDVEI
Fh CTSL1 inh: blocks F. hepatica cathepsin L1 in PFM18AAP counter-screen | inhibition, % at 5.96 µM | recombinant F. hepatica cathepsin L1, Z-Leu-Arg-MCA fluorescence | AID 1906 | 300,000 compounds, 0.49% hits;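 active means inhibition above the mean of all tested compounds plus 3 SD, set per screening campaign, cut at about 17% in these data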;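 further: 0% = plate median of test compound wells and 100% = 1 µM Z-Phe-Ala-diazomethylketone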
AHR act: activators of human aryl hydrocarbon receptor; P35869; AHR-responsive luciferase reporter cells, luminescence; activation, % at 5 µM; 320,000 compounds, 2.5% hits; AID 2796; in the data active means activation above about 47%;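 further: 0% = vehicle wells and 100% = reference agonist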
M18AAP inhibitor: blocks P. falciparum M18 aspartyl aminopeptidase; recombinant PfM18AAP, H-Glu-NHMec fluorogenic cleavage; inhibition, % at 7.35 µM; 290,000 compounds, 1.2% hits;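 active means inhibition above the campaign mean inhibition over all tested compounds plus 3 SD, cut at about 28% in these data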;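 further: 0% = plate median of test compound wells and 100% = 2 mM ZnCl2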
FXN GAA850 act: frataxin GAA850 promoter activation; HEK293 lucGAA850 FXN promoter luciferase reporter, 24 h; percent of 10 µM SAHA response; activation, % at 6 µM; 360,000 compounds, 0.56% hits; AID 540364;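 active means activation above the average of all compounds screened plus 3 SD, cutoff fixed separately per campaign, cut at about 7.5% in these data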;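 further: 0% = DMSO wells and 100% = 10 µM SAHA wells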
GAA30 counter: activates GAA30 frataxin promoter, counter-screen for GAA850 activators. shares compounds with FXN GAA850 act. HEK293 lucGAA30 FXN promoter luciferase, 24 h; DMSO = 0%, 5 µM ipriflavone = 100%. activation, % at 6 µM. 1,900 compounds, 66% hits. AID 588350;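 active means mean activation above the mean of solvent-only control wells plus 3 SD, cut at about 22% in these data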;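 further: counterscreen of GAA850 promoter hits where activity marks nonselective or luminescence artifacts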
GAA850 confirm: confirmation of GAA850 frataxin (FXN) promoter activators; shares compounds with FXN GAA850 act; HEK293 lucGAA850 FXN promoter luciferase reporter, 24 h; 100% = activation by SAHA; activation, % at 6 µM; 1,900 compounds, 86% hits; AID 588351;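 active means mean activation above a set limit taken from the primary screen, cut at about 8% in these data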;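 further: 0% = DMSO wells and 100% = 10 µM SAHA wells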
Active calls of the source: *; ? = inconclusive; · = not tested or not shown.

SMILES	SENP1 FRET inh	HDAC3 inh	Fh CTSL1 inh	AHR act	M18AAP inhibitor	FXN GAA850 act	GAA30 counter	GAA850 confirm
CCOC(=O)CN1NC2(CCC(C(C)(C)C)CC2)NC1=S (centres undefined)	1.5	2.5	1.4	3.4	-0.1	-0.4	·	·
CN(C)S(=O)(=O)c1cccc(NC(=O)CN2C(=O)NC(Cc3ccccc3)C2=O)c1 (centres undefined)	0.7	-2.2	·	0.3	·	0.7	·	·
O=[N+]([O-])c1ccc(O)c(/C=N/n2c(CO)nc3ccccc32)c1	-15.0	1.9	6.3	5.7	1.3	-0.1	·	·
C=CCOc1ccc2c(c1)C(=NO)c1cc(OCC=C)ccc1-2	2.9	-7.4	-1.1	-3.5	-9.8	8.0*	32.3*	19.5*
CCCCN(C(=O)c1cccc(S(=O)(=O)N(CC)c2ccccc2)c1)c1c(N)n(CCCC)c(=O)[nH]c1=O	0.4	·	·	·	·	1.0	·	·
CCc1nnc(NC(=O)COc2ccccc2[N+](=O)[O-])s1	1.6	9.7	-1.8	-5.0	7.5	1.8	·	·
Cc1ccc(S(=O)(=O)N(C)C[C@@H]2OCc3cn(nn3)CCCC(=O)N([C@H](C)CO)C[C@H]2C)cc1	1.0	·	·	·	·	·	·	·
CCc1ccc2nc(N(CCN(C)C)C(=O)/C=C/c3cccs3)sc2c1	1.0	14.9	0.3	12.3	2.6	3.4	·	·
CCn1c(SCc2ccccc2Cl)nc2nc3c(cc2c1=O)CCCC3	-4.6	·	·	·	-3.7	7.8*	10.2	12.3*
CCOC(=O)CS(=O)(=O)c1nc(-c2ccc(F)cc2)cc(C(F)(F)F)n1	3.0	9.8	1.5	-0.8	-13.0	21.4*	-77.3	-24.4
Cc1ccc(N2C(=O)CS(=O)C(c3ccccc3)C2=O)cc1C (centres undefined)	0.7	20.5	-4.9	1.5	-57.0	8.2*	58.1*	16.4*
Cc1cccc([C@@H]2[C@@H]3C(=O)N(Cc4ccccc4)C(=O)[C@@H]3[C@]3(CC(C)C)C(=O)N(c4cccc(F)c4)C(=O)N23)c1	2.6	13.3	-1.5	2.5	·	-1.9	·	·
CC(C)N1C(=O)S/C(=C\c2ccc(-c3ccc(Cl)c(C(=O)O)c3)o2)C1=O	-35.9	9.2	5.3	5.4	4.7	8.2*	115.6*	37.5*
O=c1cc(C(O)C[N+](=O)[O-])occ1OCc1ccccc1 (centres undefined)	-26.4	3.4	-0.2	-1.0	·	0.7	·	·
Cc1cc(O)c(NC(=O)c2ccc(Br)o2)cc1C	0.1	2.7	-2.9	38.3	18.0	9.3*	90.7*	27.4*
CC(=O)Nc1ncnc2c1c(-c1ccc(Cl)cc1)nn2C(C)(C)C	-0.7	-27.7	-0.8	0.5	-4.3	10.8*	19.5	10.4*
Cc1cccc(CCNC(=O)c2cccc(NC3=NC4CS(=O)(=O)CC4S3)c2)c1 (centres undefined)	0.8	3.7	4.7	-1.7	3.8	16.4*	12.4	6.7
COc1ccccc1NC(=O)CC1C(=O)NCCN1C(=O)Nc1ccccc1 (centres undefined)	0.8	-4.1	-0.8	-1.9	10.7	8.0*	18.1	8.0*
CC1CCc2c(sc(NC(=O)c3noc4c3CCCC4)c2C(N)=O)C1 (centres undefined)	3.1	·	·	·	·	7.8*	102.4*	29.3*
NS(=O)(=O)c1ccc(CCNC(=O)CCc2nc3sc4c(c3c(=O)[nH]2)CCCC4)cc1	-26.5	0.7	8.2	11.7	·	-0.4	·	·
N#CC(=C1CCCC1)c1nc(-c2ccccc2)cs1	4.1	-0.1	4.1	6.7	-2.4	9.5*	111.0*	39.1*
CCC(=O)Nc1cccc(NC(=S)NC(=O)c2ccc(C)cc2)c1	3.9	-0.3	-0.7	24.3	-10.9	8.2*	107.3*	33.8*
CCOC(=O)Cn1c(=N)n(CCOc2ccc(OC)cc2)c2ccccc21	0.3	2.3	2.8	1.7	-4.2	0.6	·	·
N#CC1=C2SCN(Cc3ccccc3)CN2C(=O)CC1c1ccccc1F (centres undefined)	-104.2	?	3.1	-0.6	26.1	2.1	·	·
Cc1c(C(=O)OCCOC(C)C)[nH]c2c1C(=O)CC(C)(C)C2	-2.0	5.2	-2.9	3.1	-12.8	10.0*	35.4*	13.1*
SMILES	SENP1 FRET inh	HDAC3 inh	Fh CTSL1 inh	AHR act	M18AAP inhibitor	FXN GAA850 act	GAA30 counter	GAA850 confirm
CCn1nccc1NC(=O)c1ccc2sc([C@@H]3O[C@H](CO)[C@H](O)[C@H](O)[C@H]3O)nc2c1	-0.8	·	·	·	·	1.2	·	·
Cc1ccc(S(=O)(=O)NCCC(=O)N2CCN(c3ccccc3)CC2)cc1C	0.7	·	·	2.0	·	1.7	·	·
COc1ccc(NC(=O)CSc2ccc3c(c2)OCCO3)cc1S(N)(=O)=O	2.7	0.1	·	0.8	·	1.1	·	·
CCNc1ccc(N=Nc2c(C)n(C)n(-c3ccccc3)c2=O)cc1	25.2	8.2	2.7	37.3	7.9	8.4*	29.3*	13.4*
O=C(N/N=C/c1ccc(O)c([N+](=O)[O-])c1)C1CC1(c1ccccc1)c1ccccc1 (centres undefined)	2.2	-0.3	0.3	11.8	2.7	10.0*	32.4*	18.9*
O=C(COC(=O)Cn1cnc2ccccc21)Nc1ccc2c(c1)C(=O)c1ccccc1C2=O	2.7	-2.6	-1.5	13.6	-0.6	8.7*	108.0*	46.2*
CCN(CC(=O)NCc1ccc(Cl)cc1)C(=O)CCC(=O)c1ccc(F)cc1	2.5	10.5	-2.1	0.6	·	-1.6	·	·
COC(=O)[C@H](C)NC(=O)NCc1ccccc1F	3.5	3.4	-3.1	-2.0	-1.1	9.4*	18.4	6.4
O=C1C=CC(=O)N1c1ccccc1N1C(=O)C=CC1=O	3.6	·	·	·	·	8.7*	-116.6	-34.6
CC1CCC(NC(=O)C(Cc2ccccc2)n2cccc2)CC1 (centres undefined)	-0.3	1.8	-2.9	2.6	-1.7	3.2	·	·
CN(C(=S)NC1CCCCC1)C1(c2ccccc2Cl)CCCCC1=O (centres undefined)	0.5	2.6	-3.8	-2.1	-2.6	8.8*	12.9	9.2*
CC(=O)c1ccc(NC(=O)CSc2nc(N)c3cc4c(nc3n2)CCCC4)cc1	-25.2	-11.4	-2.9	7.4	6.5	7.7*	100.7*	27.4*
COc1ccccc1NC(=O)c1c(NC(=O)CCC(=O)O)sc2c1CCCCC2	-92.8	-3.6	0.0	41.0	20.4	4.5	·	·
Fc1ccc(-n2cc(-c3ccccc3)c3c(=S)nc[nH]c32)cc1	2.0	-3.7	-1.7	12.4	1.5	8.5*	-10.8	13.5*
CCCc1c(C(=O)N/N=C(\C)c2cccnc2)nnn1-c1nonc1N	1.2	·	·	·	·	0.3	·	·
OCc1ccccc1OCCOc1ccc(Cl)c2cccnc12	2.4	-13.6	0.7	9.8	4.6	2.6	·	·
